Calls of active or inactive are those of the source.
What was measured:
LCSC-4 [1] = assay: Antitumor activity against human LCSC-4 cells assessed as increase in FOXP1 expression by Western blot analysis; type: functional, cell-based
In short: (§1)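 Western blot on TICs exposed to G9A inhibitor. Cells lysed in 2X SDS buffer; 10 μl lysate or 20 μg protein run on 4–12% SDS-PAGE, transferred to PVDF, blocked in 5% non-fat milk/TBST, then probed with primary and secondary antibodies against each target protein.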

LCSC-4 [2] = assay: Antitumor activity against human LCSC-4 cells assessed as increase in CDYL2 expression by Western blot analysis; type: functional, cell-based; in short: as §1
LCSC-1 [3] = assay: Antitumor activity against human LCSC-1 cells assessed as decrease in cell proliferation at 10 uM for 72 hrs by CCK-8 assay; type: functional, cell-based
In short: (§2)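 TIC spheres dissociated to single cells with accutase and grown in serum-free DMEM/F12 with B-27, 25 ng/ml EGF, 25 ng/ml FGF and heparin. Cells were treated with 10 μM inhibitor at 37 °C for 72 h in 96-well format. CCK-8 solution was then added for 1–4 h and absorbance read at 450 nm. Groups compared against control by t test.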

LCSC-2 [4] = assay: Antitumor activity against human LCSC-2 cells assessed as increase in STAMBPL1 expression by Western blot analysis; type: functional, cell-based; in short: as §1
LCSC-2 [5] = assay: Antitumor activity against human LCSC-2 cells assessed as increase in SP5 expression by Western blot analysis; type: functional, cell-based; in short: as §1
LCSC-2 (human) [6] = assay: Antitumor activity against human LCSC-2 cells xenografted in NOD-SCID mouse assessed as decrease in H3K9Me2 expression at 10 mg/kg, ip administered for 8 weeks by immunohistochemical staining assay
LCSC-4 [7] = assay: Antitumor activity against human LCSC-4 cells assessed as increase in STAMBPL1 expression by Western blot analysis; type: functional, cell-based; in short: as §1
LCSC-2 (human) [8] = assay: Antitumor activity against human LCSC-2 cells xenografted in NOD-SCID mouse assessed as increase in FOXP1 expression at 10 mg/kg, ip administered for 8 weeks by immunohistochemical staining assay
LCSC-4 [9] = assay: Antitumor activity against human LCSC-4 cells assessed as increase in DPP4 expression by Western blot analysis; type: functional, cell-based; in short: as §1
LCSC-2 [10] = assay: Antitumor activity against human LCSC-2 cells assessed as increase in FOXP1 expression by Western blot analysis; type: functional, cell-based; in short: as §1
LCSC-4 [11] = assay: Antitumor activity against human LCSC-4 cells assessed as decrease in tumor sphere formation at 10 uM for 72 hrs; type: functional, cell-based
In short: (§3)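 Single cells from accutase-dissociated tumorspheres, 50,000–100,000 per well, grown in serum-free sphere medium (B-27, EGF, FGF, heparin). Exposed to 10 μM inhibitor at 37 °C for 72 h, then imaged. Sphere-forming capacity was scored by sphere size, and treated cells were compared with control by t test.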

LCSC-2 [12] = assay: Antitumor activity against human LCSC-2 cells assessed as decrease in cell proliferation at 10 uM for 72 hrs by CCK-8 assay; type: functional, cell-based; in short: as §2
LCSC-2 [13] = assay: Antitumor activity against human LCSC-2 cells assessed as decrease in tumor sphere formation at 10 uM for 72 hrs; type: functional, cell-based; in short: as §3
LCSC-4 [14] = assay: Antitumor activity against human LCSC-4 cells xenografted in NOD-SCID mouse assessed as increase in FOXP1 expression at 10 mg/kg, ip administered for 8 weeks by immunohistochemical staining assay; type: functional, organism-based
In short: (§4)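 NOD-SCID mice given 100,000 single cells from dissociated wild-type TIC spheres subcutaneously. Established tumors split into vehicle or 10 mg/kg inhibitor groups, dosed intraperitoneally for 8 weeks. Tumor size measured weekly and tumor weight taken at euthanasia. Tumors fixed in 10% formaldehyde and stained by IHC (×20) for G9A, H3K9Me2, FOXP1 and SP5; t test.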

LCSC-2 (human) [15] = assay: Antitumor activity against human LCSC-2 cells xenografted in NOD-SCID mouse assessed as suppression of tumor volume at 10 mg/kg, ip administered for 8 weeks
LCSC-4 [16] = assay: Antitumor activity against human LCSC-4 cells xenografted in NOD-SCID mouse assessed as suppression of tumor volume at 10 mg/kg, ip administered for 8 weeks; type: functional, organism-based; in short: as §4
LCSC-4 [17] = assay: Antitumor activity against human LCSC-4 cells assessed as increase in SP5 expression by Western blot analysis; type: functional, cell-based; in short: as §1
LCSC-2 (human) [18] = assay: Antitumor activity against human LCSC-2 cells xenografted in NOD-SCID mouse assessed as increase in SP5 expression at 10 mg/kg, ip administered for 8 weeks by immunohistochemical staining assay
LCSC-2 (human) [19] = assay: Antitumor activity against human LCSC-2 cells xenografted in NOD-SCID mouse assessed as decrease in G9a expression at 10 mg/kg, ip administered for 8 weeks by immunohistochemical staining assay
LCSC-2 [20] = assay: Antitumor activity against human LCSC-2 cells assessed as increase in CDYL2 expression by Western blot analysis; type: functional, cell-based; in short: as §1
LCSC-4 [21] = assay: Antitumor activity against human LCSC-4 cell assessed as decrease in cell proliferation at 10 uM for 72 hrs by CCK-8 assay; type: functional, cell-based; in short: as §2
LCSC-2 [22] = assay: Antitumor activity against human LCSC-2 cells assessed as increase in DPP4 expression by Western blot analysis; type: functional, cell-based; in short: as §1
LCSC-4 [23] = assay: Antitumor activity against human LCSC-4 cells xenografted in NOD-SCID mouse assessed as increase in SP5 expression at 10 mg/kg, ip administered for 8 weeks by immunohistochemical staining assay; type: functional, organism-based; in short: as §4
LCSC-4 [24] = assay: Antitumor activity against human LCSC-4 cells assessed as increase in ROBO1 expression by Western blot analysis; type: functional, cell-based; in short: as §1
LCSC-2 [25] = assay: Antitumor activity against human LCSC-2 cells assessed as increase in ROBO1 expression by Western blot analysis; type: functional, cell-based; in short: as §1
LCSC-4 [26] = assay: Antitumor activity against human LCSC-4 cells xenografted in NOD-SCID mouse assessed as decrease in G9a expression at 10 mg/kg, ip administered for 8 weeks by immunohistochemical staining assay; type: functional, organism-based; in short: as §4
LCSC-4 [27] = assay: Antitumor activity against human LCSC-4 cells xenografted in NOD-SCID mouse assessed as decrease in H3K9Me2 expression at 10 mg/kg, ip administered for 8 weeks by immunohistochemical staining assay; type: functional, organism-based; in short: as §4
LCSC-1 [28] = assay: Antitumor activity against human LCSC-1 cells assessed as decrease in tumor sphere formation at 10 uM for 72 hrs; type: functional, cell-based; in short: as §3

Measured: Activity

COc1cc2c(NC3CCN(C(C)C)CC3)nc(N3CCC(F)(F)CC3)nc2cc1OCCCN1CCCC1
active: all assays above
